CSN deneddyl inh = blocks human CSN-mediated cullin deneddylation. hit rate 0.38% among 360,000. Q92905. inhibition, % at 12.5 µM. AID 651999. Purified CSN, SCF-Nedd8-OG deneddylation, fluorescence polarization;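 active = pattern-corrected inhibition above about 35%, with an unprinted fluorescence ratio check between 0.5 and 1.5, limit read from the data, passing the limit was not always enough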
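Assay system: HEK293T-derived human Csn5 enzyme; quantity: 0.24 nM enzyme; medium: Tris/NaCl/DTT buffer, pH 7.5; also added: substrate SCFSkp2-Nedd8OG, 10 nM; doses: 12.5 µM compound; schedule: 90 min reaction at room temperature; signal: FP; read-out: % inhibition of substrate cleavage by Csn5; benchmarks: substrate-only high control, full reaction low control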
TPT1 inh = inhibitors of Candida albicans tRNA 2'-phosphotransferase TPT1; recombinant caTPT1, FP RNA substrate dephosphorylation; inhibition, % at 5 µM; hit rate 0.81% among 300,000; AID 1962;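 active = inhibition above the mean of all tested compounds plus 3 SD, set per screening campaign, cut at about 24% in these data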
SENP1 inh = blocks the human SENP1 SUMO protease catalytic domain; Q9P0U3; recombinant SENP1 catalytic domain, CyPet-SUMO1-YPet FRET cleavage; inhibition, % at 10 µM; hit rate 0.21% among 360,000;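 active = inhibition at least 30% at 10 µM, raw YFP signal under a set limit, fluorescence ratio 0.5 to 1.5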
Target sequence (Q9P0U3 419-644 limits assumed): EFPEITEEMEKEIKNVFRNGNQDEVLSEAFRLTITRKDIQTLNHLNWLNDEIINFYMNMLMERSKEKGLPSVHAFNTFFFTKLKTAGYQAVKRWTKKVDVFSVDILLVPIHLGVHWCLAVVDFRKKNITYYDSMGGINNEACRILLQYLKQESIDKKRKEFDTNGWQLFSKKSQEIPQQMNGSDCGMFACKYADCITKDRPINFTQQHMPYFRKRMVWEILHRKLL
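Test system: hSENP1 catalytic domain, recombinant; Amount: 20 pM final SENP1 enzyme; Medium: Tris pH 8 buffer plus EDTA, NaCl, BME, BSA, NP40, catalase; Schedule: 50 min enzyme reaction, room temperature, light-protected; Technique: FRET fluorescence in CFP and YFP emission channels; Controls: no-enzyme wells low, DMSO-plus-enzyme wells high control.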
Rpn11 block = inhibitors of human proteasome Rpn11. hit rate 0.59% among 360,000. human 26S proteasome, Ub4-pepOG fluorescence polarization; 20S core pre-blocked with epoxomicin. O00487. AID 588493. inhibition, % at 20 µM;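 active = inhibition at 20 µM, scaled to each plate's controls, above about 33%, limit read from the data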
Target sequence (O00487 whole entry, looked up): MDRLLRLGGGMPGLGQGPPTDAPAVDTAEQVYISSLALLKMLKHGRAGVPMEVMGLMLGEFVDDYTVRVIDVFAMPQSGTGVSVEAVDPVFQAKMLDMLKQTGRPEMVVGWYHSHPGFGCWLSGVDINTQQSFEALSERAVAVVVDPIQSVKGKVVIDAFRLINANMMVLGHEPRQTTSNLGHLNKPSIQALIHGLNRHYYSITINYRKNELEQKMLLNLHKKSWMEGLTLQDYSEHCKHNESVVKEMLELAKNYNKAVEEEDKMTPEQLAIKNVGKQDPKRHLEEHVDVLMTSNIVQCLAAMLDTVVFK
HNF4A DNA FP = change in binding of human HNF4 alpha to DNA. activity change, % at 10 µM. P41235. HNF4a-FITC DNA binding, fluorescence polarization, 1 h. hit rate 0.3% among 360,000. AID 1224865; in the data active = activity change above about 30%, passing the limit was not always enough
A number is an active result. This is a sample that favours compounds with a hit; in the whole collection about 1.6% have one here.

Screening COc1ccc2c(c1)c(=O)oc1c(C)c(OCC(=O)N3CCc4ccccc4C3)ccc12 returned CSN deneddyl inh 35.7, TPT1 inh inactive, SENP1 inh inactive, Rpn11 block inactive and HNF4A DNA FP inactive.
`O=C(O)CN(C1CCCCC1)S(=O)(=O)c1ccc(F)cc1` gave CSN deneddyl inh inactive, TPT1 inh inactive, SENP1 inh inactive, Rpn11 block inactive and HNF4A DNA FP inactive.
`CCCCCN(C(=O)CN1CCC(Cc2ccccc2)CC1)c1c(N)n(CCCC)c(=O)[nH]c1=O` gave CSN deneddyl inh inactive, TPT1 inh inactive, SENP1 inh inactive, Rpn11 block inactive and HNF4A DNA FP 36.6.
For CCOC(=O)Cn1nc(-c2ccc(Cl)cc2)cc1N the results were CSN deneddyl inh 48.5, TPT1 inh inactive, SENP1 inh inactive, Rpn11 block inactive and HNF4A DNA FP inactive.
`O/N=C/c1ccccc1Oc1ccc(Cl)cc1` gave CSN deneddyl inh inactive, TPT1 inh inactive, SENP1 inh inactive, Rpn11 block inactive and HNF4A DNA FP inactive.
`O=[N+]([O-])c1ccc(Cl)c(-c2ccc(/C=N/n3cnnc3)o2)c1` gave CSN deneddyl inh inactive, TPT1 inh inactive, SENP1 inh inactive, Rpn11 block inactive and HNF4A DNA FP inactive.
CCCc1ccc(C(O)c2ncc(-c3ccccc3F)[nH]2)cc1 (centres undefined) was read as CSN deneddyl inh inactive, SENP1 inh inactive, Rpn11 block inactive and HNF4A DNA FP inactive.
For CC1=NN2C(=N)/C(=C\c3cc(C)n(-c4ccccc4)c3C)C(=O)N=C2S1 the results were CSN deneddyl inh inactive, TPT1 inh inactive, SENP1 inh inactive, Rpn11 block inactive and HNF4A DNA FP inactive.
`CC(C)N1CCC(N2CCN(CC#Cc3ccccc3)CC2CCO)CC1` (centres undefined) gave CSN deneddyl inh inactive, TPT1 inh inactive, SENP1 inh inactive, Rpn11 block inactive and HNF4A DNA FP inactive.
For C[C@H]1CN=C(N(C)C)N1CCC1CCCCC1 the results were CSN deneddyl inh inactive, TPT1 inh inactive, SENP1 inh inactive, Rpn11 block inactive and HNF4A DNA FP inactive.
For C[C@@]12CC(=O)NC1N(C(=O)c1ccccc1)C(c1ccccc1OC(=O)c1ccccc1)C2 (some centres undefined) the results were CSN deneddyl inh inactive, TPT1 inh inactive, SENP1 inh inactive, Rpn11 block inactive and HNF4A DNA FP 36.4.
CC1(C(=O)NS(=O)(=O)c2ccccc2Cl)CCN1C(=O)CCC1CCCC1 (centres undefined) was read as CSN deneddyl inh inactive, SENP1 inh inactive, Rpn11 block inactive and HNF4A DNA FP inactive.
`C=CCSc1nc2[nH]ncc2c(=O)[nH]1` gave CSN deneddyl inh inactive, TPT1 inh inactive, SENP1 inh inactive, Rpn11 block inactive and HNF4A DNA FP inactive.
Cc1ccc(-c2csc(NC(=O)CCNC(=O)c3ccco3)n2)cc1 was read as CSN deneddyl inh inactive, TPT1 inh inactive, SENP1 inh inactive, Rpn11 block inactive and HNF4A DNA FP 40.2.
For COC(=O)c1ccccc1NC(=O)CSc1nnc(C(CO)NC(=O)c2ccccc2Cl)n1C (centres undefined) the results were CSN deneddyl inh inactive, TPT1 inh inactive, SENP1 inh inactive, Rpn11 block inactive and HNF4A DNA FP 37.3.
For COC(=O)C1=C(O)/C(=C\c2ccc(CNC(=O)C(=O)Nc3ccc(C)cc3)o2)N=C1C the results were CSN deneddyl inh 35.6, TPT1 inh inactive, SENP1 inh inactive, Rpn11 block inactive and HNF4A DNA FP inactive.
Screening CCCCC(CC)CN=C(N)NC(N)=NCCCCCCN=C(N)NC(N)=NCC(CC)CCCC (centres undefined) returned CSN deneddyl inh 126.9, TPT1 inh inactive, SENP1 inh inactive, Rpn11 block 101.6 and HNF4A DNA FP 97.6.
`COCCn1c(SCC(=O)c2c[nH]c3ccccc23)nnc1-c1ccncc1` gave CSN deneddyl inh inactive, TPT1 inh inactive, SENP1 inh inactive, Rpn11 block inactive and HNF4A DNA FP inactive.
For COc1ccccc1/C=C/C=N/NC(=O)c1cc(-c2ccco2)[nH]n1 the results were CSN deneddyl inh 44.9, TPT1 inh inactive, SENP1 inh inactive, Rpn11 block inactive and HNF4A DNA FP inactive.
Screening Cc1ccccc1Nc1nc(Cl)c(C=O)s1 returned CSN deneddyl inh inactive, TPT1 inh 27.1, SENP1 inh inactive, Rpn11 block inactive and HNF4A DNA FP inactive.
Screening Cc1ccc(C(=O)NCC(c2ccc(F)cc2)N2CCOCC2)cc1 (centres undefined) returned CSN deneddyl inh inactive, TPT1 inh inactive, SENP1 inh inactive, Rpn11 block inactive and HNF4A DNA FP 77.2.
For CN(CC(=O)Nc1ccc(F)c(F)c1F)C(=O)CCN1C(=O)C2CCCCC2C1=O (centres undefined) the results were CSN deneddyl inh inactive, SENP1 inh inactive, Rpn11 block inactive and HNF4A DNA FP inactive.
For Nc1c(/C=C2/C=CC(=O)C(O)=C2)c(=O)nc2sc(CC(=O)N3CCOCC3)nn12 the results were CSN deneddyl inh inactive, SENP1 inh inactive, Rpn11 block inactive and HNF4A DNA FP inactive.
Screening CCOC(=O)C1=C(O)/C(=C\c2ccc(CNS(=O)(=O)c3ccc(Br)cc3)o2)N=C1C returned CSN deneddyl inh 52.0, TPT1 inh inactive, SENP1 inh inactive, Rpn11 block inactive and HNF4A DNA FP inactive.
COc1ccc(-c2nc3ccc(N4CCCC4)cc3c(=O)[nH]2)cc1OC was read as CSN deneddyl inh 113.2, TPT1 inh inactive, SENP1 inh inactive, Rpn11 block inactive and HNF4A DNA FP inactive.
Screening COc1ccccc1OCCOc1ccc(/C=C2/C(=N)N3OC(C)=CC3=NC2=O)cc1OC returned CSN deneddyl inh 50.2, TPT1 inh inactive, SENP1 inh inactive, Rpn11 block inactive and HNF4A DNA FP inactive.
Screening CN(/N=C/c1c[nH]c2ccccc12)c1cnn(-c2ccc(F)c(Cl)c2)c(=O)c1Cl returned CSN deneddyl inh 48.3, TPT1 inh inactive, SENP1 inh inactive and HNF4A DNA FP 64.4.
For C[C@@]12CC(=O)NC1N(C(=O)c1cccc(C(F)(F)F)c1)C(c1ccccc1OC(=O)c1cccc(C(F)(F)F)c1)C2 (some centres undefined) the results were CSN deneddyl inh inactive, TPT1 inh inactive, SENP1 inh inactive, Rpn11 block inactive and HNF4A DNA FP inactive.
COc1ccc(C2C(C#N)=C(C)NC3=C2C(=O)CC(C)(C)C3)cc1 (centres undefined) was read as CSN deneddyl inh 102.5, TPT1 inh inactive, SENP1 inh inactive, Rpn11 block inactive and HNF4A DNA FP inactive.
`C=CCc1c(C)nc(-c2ccccc2)nc1N/N=C/c1ccccc1` gave CSN deneddyl inh inactive, TPT1 inh inactive, SENP1 inh inactive, Rpn11 block inactive and HNF4A DNA FP inactive.
For N#Cc1ccc(-c2ccc(Cl)cc2)nc1SCC(=O)c1cccc(Cl)c1 the results were CSN deneddyl inh inactive, TPT1 inh inactive, SENP1 inh inactive, Rpn11 block inactive and HNF4A DNA FP inactive.
